Measurements collected from several papers.
Compare with care: the assays were run in different laboratories.
Organism: Candida albicans
Observed: microbial growth
Technique: broth dilution

| SMILES | system | setting | MIC |
| --- | --- | --- | --- |
| C/C(=N\c1nc(N)nc(/N=C(\C)c2c(O)c3ccccc3oc2=O)n1)c1c(O)c2ccccc2oc1=O | – | 48 h | 62.5 µg/mL |
| C[C@@H]1[C@H](O)[C@@H](C)/C=C/C=C/C=C/C=C/C=C/C=C/C=C/[C@H](O[C@@H]2O[C@H](C)[C@@H](O)[C@H](N)[C@@H]2O)C[C@@H]2O[C@](O)(C[C@@H](O)C[C@@H](O)[C@H](O)CC[C@@H](O)C[C@@H](O)CC(=O)O[C@H]1C)C[C@H](O)[C@H]2C(=O)O | SP3903 | 48 h | < 0.25 µM |
| Nc1nn2c(-c3ccco3)cc(-c3ccc(OCc4ccccc4)cc3)nc2c1N=Nc1ccc(F)cc1 | ATCC10231 | – | 125 µg/mL |
| C/C(=N\C(=S)/N=C(\C)c1c(O)c2ccccc2oc1=O)c1c(O)c2ccccc2oc1=O | – | 48 h | 3.9 µg/mL |
| CC(=O)ON=C1C=CC(=C(C#N)c2ccccc2)C=C1 | ATCC10231 | 48 h | 2 µg/mL |
| CC(=O)C1=NN(c2ccc([N+](=O)[O-])cc2)C(=C(C#N)C(=O)c2ccc(Nc3cnccn3)cc2)S1 | ATCC10231 | – | 6.25 µg/mL |
| CC(=O)N1CCN(c2ccc(OCC3COC(Cn4ccnc4)(c4ccc(Cl)cc4Cl)O3)cc2)CC1 (stereo not shown) | 58288 | 48 h | 16 µM |
| CCON=C1C=CC(=C(C#N)c2ccccc2)C=C1 | ATCC10231 | 48 h | 256 µg/mL |
| Cc1ccc(N=Nc2c(N)nn3c(-c4ccco4)cc(-c4ccc(OCc5ccccc5)cc4)nc23)cc1 | ATCC10231 | – | 31.3 µg/mL |
| OC(Cn1cncn1)(Cn1cncn1)c1ccc(F)cc1F | SP3902 | 48 h | 8 µM |
| N=c1sc(C(=O)c2ccc(Nc3cnccn3)cc2)nn1-c1ccccc1 | ATCC10231 | – | 100 µg/mL |
| C/C(=N\CCNCCNCC/N=C(\C)c1c(O)c2ccccc2oc1=O)c1c(O)c2ccccc2oc1=O | – | 48 h | 15.6 µg/mL |
| N#CC(C#N)=C1SC(C(=O)c2ccc(Nc3cnccn3)cc2)=NN1c1ccccc1 | ATCC10231 | – | 100 µg/mL |
| Cc1ccc(N=Nc2c(N)nn3c(-c4ccc(Cl)cc4Cl)cc(-c4ccc(OCc5ccccc5)cc4)nc23)cc1 | ATCC10231 | – | 31.3 µg/mL |
| CC(=O)C1=NN(c2ccccc2)C(=C(C#N)C(=O)c2ccc(Nc3cnccn3)cc2)S1 | ATCC10231 | – | 100 µg/mL |
| C/C(=N\NC(=O)/N=C(\C)c1c(O)c2ccccc2oc1=O)c1c(O)c2ccccc2oc1=O | – | 48 h | 31.2 µg/mL |
| C=CC(=O)ON=C1C=CC(=C(C#N)c2ccccc2)C=C1 | ATCC10231 | 48 h | 2 µg/mL |
| O=C1/C(=C/c2ccc3ccccc3c2O)NC(=S)N1c1ccccc1 | ATCC10 ATCC10231 | – | 20 µg/mL |
| C/C(=N\C(=N)/N=C(\C)c1c(O)c2ccccc2oc1=O)c1c(O)c2ccccc2oc1=O | – | 48 h | 31.2 µg/mL |
| Nc1nn2c(-c3ccc(Cl)cc3Cl)cc(-c3ccc(OCc4ccccc4)cc3)nc2c1N=Nc1ccc(F)cc1 | ATCC10231 | – | 62.5 µg/mL |
| OC(Cn1cncn1)(Cn1cncn1)c1ccc(F)cc1F | 1 | 24 h | 128 µg/mL |
| C#CCOC(=O)ON=C1C=CC(=C(C#N)c2ccccc2)C=C1 | ATCC10231 | 48 h | 4 µg/mL |
| Cc1ccc(N=Nc2c(N)nn3c(-c4ccc(C)cc4)cc(-c4ccc(OCc5ccccc5)cc4)nc23)cc1 | ATCC10231 | – | 31.3 µg/mL |
| CC(=O)N1CCN(c2ccc(OCC3COC(Cn4ccnc4)(c4ccc(Cl)cc4Cl)O3)cc2)CC1 (stereo not shown) | ATCC10231 | 48 h | 8 µg/mL |
| OC(Cn1cncn1)(Cn1cncn1)c1ccc(F)cc1F | ATCC90028 | 48 h | 8 µg/mL |
